Results: ChEMBL document CHEMBL4196175, “First SAR Study for Overriding NRAS Mutant Driven Acute Myeloid Leukemia” (J Med Chem, 2018)
Calls of active or inactive are those of the source. The calls are words filed in the database; no cut-off is given here.

What was measured:
OCI-AML-3 [1] = assay: Growth inhibition of ACK1/GCK knockdown human OCI-AML3 cells harboring NRAS-Q61L mutant at 0.5 uM after 72 hrs by celltiter-glo assay; type: functional, cell-based
OCI-AML-3 [2] = assay: Induction of apoptosis in human OCI-AML3 cells harboring NRAS Q61L mutant assessed as increase in apoptotic cells after 24 hrs by annexin V/propidium iodide staining based FACS analysis; type: functional, cell-based
Procedure, shortened: (§1)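 Apoptosis scored by flow cytometry after FITC-annexin V/propidium iodide dual staining following 24 h exposure, at 1 µM or a range of indicated concentrations; three independent experiments, mean with SD, one-way ANOVA.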

BaF3 [3] = assay: Induction of apoptosis in mouse BA/F3 cells expressing NRAS-G12D mutant assessed as increase in cleaved PARP levels at 5 uM after 24 hrs by Western blot analysis; type: functional, cell-based
Procedure, shortened: (§2)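 Cells treated 24 h with indicated concentrations (1 µM; 5 µM also used in Ba/F3-NRAS-G12D); cleaved PARP, cleaved caspase 3, bcl-2 and MCL1 detected by western blot with actin as loading control.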

[4] = biological target: Tyrosine-protein kinase Fgr (Homo sapiens) (UniProt P09769); assay: Inhibition of human FGR at 1 uM relative to control
BaF3 [5] = assay: Antileukemic activity against mouse BA/F3 cells harboring NRAS-G12D mutant allografted in immunodeficient mouse assessed as median survival time at 15 mg/kg/day, po qd administered on day 6 post implantation (reference value: 23 days); type: functional
[6] = biological target: Ephrin type-A receptor 1 (Homo sapiens) (UniProt P21709); assay: Inhibition of human EphA1 at 1 uM relative to control
OCI-AML-3 [7] = assay: Antileukemic activity against human OCI-AML3 cells harboring NRAS-Q61L mutant xenografted in immunodeficient po dosed mouse administered qd on day 21 post implantation measured on day 20 post dose; type: functional, organism-based
[8] = biological target: Tyrosine-protein kinase Fyn (Homo sapiens) (UniProt P06241); assay: Inhibition of human FYN at 1 uM relative to control
[9] = biological target: Tyrosine-protein kinase JAK1 (Homo sapiens) (UniProt P23458); assay: Inhibition of human JAK1 at 1 uM relative to control
OCI-AML-3 [10] = assay: Antileukemic activity against human OCI-AML3 cells harboring NRAS-Q61L mutant xenografted in immunodeficient mouse assessed as tumor volume at 15 mg/kg/day, po qd administered on day 21 post implantation measured on day 20 post dose (reference value: 100%); type: functional
[11] = biological target: Tyrosine-protein kinase Blk (Homo sapiens) (UniProt P51451); assay: Inhibition of human BLK at 1 uM relative to control
[12] = MRTinfinity in mouse at 10 mg/kg, po; type: ADME, organism-based; details: in vivo
[13] = AUClast in mouse at 10 mg/kg, po; type: ADME, organism-based; design: dose 10 mg/kg, time 0 - last, route oral; details: in vivo
[14] = biological target: Tyrosine-protein kinase JAK2 (Homo sapiens) (UniProt O60674); assay: Inhibition of human JAK2 at 1 uM relative to control
[15] = biological target: Proto-oncogene tyrosine-protein kinase Src (Homo sapiens) (UniProt P12931); details: 1 uM
BaF3 [16] = assay: Induction of apoptosis in mouse BA/F3 cells expressing NRAS-G12D mutant assessed as increase in apoptotic cell after 24 hrs by annexin V/propidium iodide staining based FACS analysis; type: functional; procedure, shortened: as §1
Mus musculus = assay: Toxicity in immunodeficient mouse allografted with mouse BA/F3 cells harboring NRAS-G12D mutant assessed as body weight loss at 15 to 25 mg/kg/day, po qd administered on day 6 post implantation; type: organism-based; details: in vivo
Procedure, shortened: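 Immunodeficient mice were given Ba/F3-NRAS-G12D/luciferase cells by tail-vein injection and then dosed orally once daily, with a vehicle-only cohort as control. Body weight was followed during treatment. The bioluminescence cohorts had n=4 and were treated for 3 weeks.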

[17] = biological target: Discoidin domain-containing receptor 2 (Homo sapiens) (UniProt Q16832); assay: Inhibition of human DDR2 at 1 uM relative to control
[18] = biological target: Cytoplasmic tyrosine-protein kinase BMX (Homo sapiens) (UniProt P51813); details: 1 uM
[19] = Half life in mouse at 10 mg/kg, po; type: ADME, organism-based; details: in vivo
[20] = biological target: Vascular endothelial growth factor receptor 2 (Homo sapiens) (UniProt P35968); assay: Inhibition of human KDR at 1 uM relative to control
[21] = biological target: Platelet-derived growth factor receptor alpha (Homo sapiens) (UniProt P16234); assay: Inhibition of human PDGFRa at 1 uM relative to control
[22] = biological target: Platelet-derived growth factor receptor beta (Homo sapiens) (UniProt P09619); assay: Inhibition of human PDGFRbeta at 1 uM relative to control
[23] = AUCinfinity in mouse at 10 mg/kg, po; type: ADME, organism-based; design: dose 10 mg/kg, route oral, time infinity; details: in vivo
[24] = biological target: Mitogen-activated protein kinase 11 (Homo sapiens) (UniProt Q15759); assay: Inhibition of human P38beta at 1 uM relative to control
BaF3 [25] = assay: Antileukemic activity against mouse BA/F3 cells harboring NRAS-G12D mutant/luciferase allografted in immunodeficient mouse at 15 mg/kg/day, po qd administered on day 6 post implantation measured on day 20 post implantation by bioluminescence imaging method; type: functional
Procedure, shortened: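 Immunodeficient mice injected via tail vein with Ba/F3-NRAS-G12D/Luc cells, dosed orally once daily (8 or 15 mg/kg/day) or vehicle for 3 weeks, n=4 per cohort; bioluminescence imaged every two days after luciferin 150 mg/kg, quantified by bio-photonic analysis.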

[26] = biological target: Tyrosine-protein kinase ABL2 (Homo sapiens) (UniProt P42684); assay: Inhibition of human ABL2 at 1 uM relative to control
BaF3 [27] = assay: Induction of apoptosis in mouse BA/F3 cells expressing NRAS-G12D mutant assessed as decrease in MCL1 levels at 1 uM after 24 hrs by Western blot analysis; type: functional, cell-based; procedure, shortened: as §2
BaF3 [28] = assay: Induction of apoptosis in mouse BA/F3 cells expressing NRAS-G12D mutant assessed as increase in cleaved caspase-3 levels at 1 uM after 24 hrs by Western blot analysis; type: functional, cell-based; procedure, shortened: as §2
BaF3 [29] = assay: Induction of apoptosis in mouse BA/F3 cells expressing NRAS-G12D mutant assessed as increase in cleaved PARP levels at 1 uM after 24 hrs by Western blot analysis; type: functional, cell-based; procedure, shortened: as §2

Sequence of Tyrosine-protein kinase Fgr (Homo sapiens) (P09769 2-529 limits assumed): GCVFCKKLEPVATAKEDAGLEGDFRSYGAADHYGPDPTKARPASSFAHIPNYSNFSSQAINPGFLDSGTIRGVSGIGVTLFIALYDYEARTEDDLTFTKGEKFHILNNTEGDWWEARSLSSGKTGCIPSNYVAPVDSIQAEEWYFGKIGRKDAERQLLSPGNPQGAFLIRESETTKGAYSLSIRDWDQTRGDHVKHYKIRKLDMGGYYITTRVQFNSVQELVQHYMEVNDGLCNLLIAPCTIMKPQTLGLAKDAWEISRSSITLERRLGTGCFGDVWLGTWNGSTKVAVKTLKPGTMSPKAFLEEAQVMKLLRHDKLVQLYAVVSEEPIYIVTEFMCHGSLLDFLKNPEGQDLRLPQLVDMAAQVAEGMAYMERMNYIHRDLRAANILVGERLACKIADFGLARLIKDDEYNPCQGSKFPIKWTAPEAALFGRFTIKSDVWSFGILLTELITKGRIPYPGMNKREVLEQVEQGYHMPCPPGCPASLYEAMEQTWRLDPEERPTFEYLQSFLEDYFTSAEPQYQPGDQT
Sequence of Platelet-derived growth factor receptor beta (Homo sapiens) (P09619 whole entry): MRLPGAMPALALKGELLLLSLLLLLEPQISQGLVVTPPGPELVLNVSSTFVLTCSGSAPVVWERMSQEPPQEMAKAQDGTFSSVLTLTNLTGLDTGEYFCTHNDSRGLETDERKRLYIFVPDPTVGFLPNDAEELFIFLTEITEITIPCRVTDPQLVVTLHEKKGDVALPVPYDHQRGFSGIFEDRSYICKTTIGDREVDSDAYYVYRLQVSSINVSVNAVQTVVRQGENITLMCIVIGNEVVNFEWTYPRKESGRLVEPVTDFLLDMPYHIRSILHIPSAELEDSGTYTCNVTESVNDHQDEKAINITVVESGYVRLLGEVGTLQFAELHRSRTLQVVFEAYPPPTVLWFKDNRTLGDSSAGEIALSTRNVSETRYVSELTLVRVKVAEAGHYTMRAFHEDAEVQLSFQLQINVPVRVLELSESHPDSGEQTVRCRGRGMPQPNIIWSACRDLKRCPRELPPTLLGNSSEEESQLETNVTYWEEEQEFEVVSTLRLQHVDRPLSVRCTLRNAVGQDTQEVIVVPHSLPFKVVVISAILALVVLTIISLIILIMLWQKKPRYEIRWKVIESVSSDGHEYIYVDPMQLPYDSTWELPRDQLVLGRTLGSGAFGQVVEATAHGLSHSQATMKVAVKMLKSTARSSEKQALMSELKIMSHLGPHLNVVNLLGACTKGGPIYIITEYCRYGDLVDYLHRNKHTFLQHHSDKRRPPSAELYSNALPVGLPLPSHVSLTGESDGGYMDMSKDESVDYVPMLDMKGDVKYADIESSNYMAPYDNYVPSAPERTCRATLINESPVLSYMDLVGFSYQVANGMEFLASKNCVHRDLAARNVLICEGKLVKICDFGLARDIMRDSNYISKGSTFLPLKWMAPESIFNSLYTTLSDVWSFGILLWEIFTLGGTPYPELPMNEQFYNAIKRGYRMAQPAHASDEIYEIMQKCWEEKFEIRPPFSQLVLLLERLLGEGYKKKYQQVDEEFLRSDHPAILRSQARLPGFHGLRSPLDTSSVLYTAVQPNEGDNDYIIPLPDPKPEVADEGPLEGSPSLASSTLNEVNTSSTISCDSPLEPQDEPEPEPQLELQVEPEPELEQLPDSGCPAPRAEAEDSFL
Sequence of Discoidin domain-containing receptor 2 (Homo sapiens) (Q16832 whole entry, the tested form may be a part): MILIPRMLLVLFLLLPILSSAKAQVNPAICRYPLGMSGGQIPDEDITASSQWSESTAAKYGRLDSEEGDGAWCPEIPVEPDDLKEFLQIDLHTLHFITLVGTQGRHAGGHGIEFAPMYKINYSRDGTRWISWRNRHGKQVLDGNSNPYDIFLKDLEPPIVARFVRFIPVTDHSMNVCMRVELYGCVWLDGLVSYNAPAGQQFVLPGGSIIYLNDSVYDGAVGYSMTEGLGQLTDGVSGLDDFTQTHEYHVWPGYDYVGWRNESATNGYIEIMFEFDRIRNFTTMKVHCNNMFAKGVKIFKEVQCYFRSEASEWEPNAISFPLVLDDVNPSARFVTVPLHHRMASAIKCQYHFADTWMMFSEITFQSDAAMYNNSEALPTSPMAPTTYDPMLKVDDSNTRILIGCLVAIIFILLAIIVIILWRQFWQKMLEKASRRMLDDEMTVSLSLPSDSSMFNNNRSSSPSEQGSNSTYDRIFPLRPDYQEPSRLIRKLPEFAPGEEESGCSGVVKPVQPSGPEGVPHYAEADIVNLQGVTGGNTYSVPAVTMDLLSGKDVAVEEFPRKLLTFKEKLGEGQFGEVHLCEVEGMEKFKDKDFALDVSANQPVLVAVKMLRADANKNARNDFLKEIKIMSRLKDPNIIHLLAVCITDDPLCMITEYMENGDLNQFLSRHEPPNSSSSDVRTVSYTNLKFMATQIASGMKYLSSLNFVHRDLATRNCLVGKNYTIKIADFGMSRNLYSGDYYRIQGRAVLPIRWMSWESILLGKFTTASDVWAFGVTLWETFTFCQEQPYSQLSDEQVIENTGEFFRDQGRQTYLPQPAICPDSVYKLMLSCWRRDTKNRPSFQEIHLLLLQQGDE
Sequence of Tyrosine-protein kinase ABL2 (Homo sapiens) (P42684 whole entry): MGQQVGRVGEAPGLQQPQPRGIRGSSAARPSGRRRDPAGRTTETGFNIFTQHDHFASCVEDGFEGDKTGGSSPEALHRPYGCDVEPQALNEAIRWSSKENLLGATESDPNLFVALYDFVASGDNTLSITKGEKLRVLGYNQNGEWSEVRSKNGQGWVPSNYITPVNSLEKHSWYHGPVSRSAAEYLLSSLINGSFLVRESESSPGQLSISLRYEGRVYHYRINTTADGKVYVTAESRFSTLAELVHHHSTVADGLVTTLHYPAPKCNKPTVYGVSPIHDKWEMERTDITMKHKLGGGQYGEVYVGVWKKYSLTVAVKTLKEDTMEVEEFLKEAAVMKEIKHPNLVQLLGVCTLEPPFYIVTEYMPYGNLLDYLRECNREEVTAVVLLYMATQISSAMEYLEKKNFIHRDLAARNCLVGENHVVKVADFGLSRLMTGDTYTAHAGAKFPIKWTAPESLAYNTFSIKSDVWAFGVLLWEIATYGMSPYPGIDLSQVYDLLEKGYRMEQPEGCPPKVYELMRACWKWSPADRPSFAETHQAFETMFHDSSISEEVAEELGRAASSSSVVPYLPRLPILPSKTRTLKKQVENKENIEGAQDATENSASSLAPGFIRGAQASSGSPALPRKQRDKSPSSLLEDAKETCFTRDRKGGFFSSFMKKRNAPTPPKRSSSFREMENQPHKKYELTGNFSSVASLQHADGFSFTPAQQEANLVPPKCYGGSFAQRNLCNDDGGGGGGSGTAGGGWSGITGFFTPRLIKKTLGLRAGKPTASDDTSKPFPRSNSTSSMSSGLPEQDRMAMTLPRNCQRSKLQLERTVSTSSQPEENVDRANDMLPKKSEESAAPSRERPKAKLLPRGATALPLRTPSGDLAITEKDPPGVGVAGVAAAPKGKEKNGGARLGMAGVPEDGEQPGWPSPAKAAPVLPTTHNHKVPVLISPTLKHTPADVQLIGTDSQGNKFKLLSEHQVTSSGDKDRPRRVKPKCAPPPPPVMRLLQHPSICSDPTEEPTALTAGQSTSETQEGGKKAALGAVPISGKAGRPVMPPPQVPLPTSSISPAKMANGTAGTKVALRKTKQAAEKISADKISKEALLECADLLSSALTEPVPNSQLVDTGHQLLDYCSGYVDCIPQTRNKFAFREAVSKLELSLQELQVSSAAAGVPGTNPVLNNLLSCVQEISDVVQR
Sequence of Mitogen-activated protein kinase 11 (Homo sapiens) (Q15759 whole entry): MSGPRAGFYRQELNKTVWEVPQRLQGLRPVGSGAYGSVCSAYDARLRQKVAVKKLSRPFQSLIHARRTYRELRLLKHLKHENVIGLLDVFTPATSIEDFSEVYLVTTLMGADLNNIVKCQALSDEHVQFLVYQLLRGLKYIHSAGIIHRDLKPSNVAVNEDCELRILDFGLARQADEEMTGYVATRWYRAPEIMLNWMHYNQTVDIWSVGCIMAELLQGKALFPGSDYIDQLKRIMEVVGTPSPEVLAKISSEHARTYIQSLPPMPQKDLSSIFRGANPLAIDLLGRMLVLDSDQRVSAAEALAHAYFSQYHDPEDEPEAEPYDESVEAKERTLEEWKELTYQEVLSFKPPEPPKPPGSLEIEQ
Sequence of Cytoplasmic tyrosine-protein kinase BMX (Homo sapiens) (P51813 whole entry): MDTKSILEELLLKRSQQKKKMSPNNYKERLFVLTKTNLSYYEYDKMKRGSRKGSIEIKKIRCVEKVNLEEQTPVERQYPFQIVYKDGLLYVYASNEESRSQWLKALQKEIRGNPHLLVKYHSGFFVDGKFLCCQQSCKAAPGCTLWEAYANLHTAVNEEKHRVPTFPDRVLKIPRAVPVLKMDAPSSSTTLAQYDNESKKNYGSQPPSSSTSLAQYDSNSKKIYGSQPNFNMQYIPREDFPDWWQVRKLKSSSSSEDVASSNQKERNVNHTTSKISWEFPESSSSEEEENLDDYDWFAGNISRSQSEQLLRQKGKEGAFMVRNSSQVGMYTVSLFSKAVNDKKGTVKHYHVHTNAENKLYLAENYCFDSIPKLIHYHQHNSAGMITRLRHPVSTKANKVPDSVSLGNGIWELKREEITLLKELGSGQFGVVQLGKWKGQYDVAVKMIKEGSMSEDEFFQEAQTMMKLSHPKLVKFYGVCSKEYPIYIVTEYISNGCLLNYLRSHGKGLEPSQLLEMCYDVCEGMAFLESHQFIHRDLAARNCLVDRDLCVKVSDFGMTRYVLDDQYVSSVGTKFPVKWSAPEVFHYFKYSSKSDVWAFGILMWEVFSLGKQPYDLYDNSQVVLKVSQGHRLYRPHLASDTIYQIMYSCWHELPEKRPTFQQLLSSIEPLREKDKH

In the case of `Cc1ccc(NC(=O)c2cccc(C(F)(F)F)c2)cc1N1Cc2cnc(N)nc2N(C)C1=O`, the “growth inhibition (GI)” value (OCI-AML-3 [1]) is reported as “Active”, the Activity (OCI-AML-3 [2]) is reported as “Dose-dependent effect” and the Activity (BaF3 [3]) is reported as “Active”. It also gave an inhibition [4] of 99.1%, an MSD (BaF3 [5]) of 29 days and an inhibition [6] of 90.7%. For the same compound, the Activity (OCI-AML-3 [7]) was “Dose-dependent effect”, the inhibition [8] was 99.2% and the inhibition [9] was 94.9%. It also gave an Activity (OCI-AML-3 [10]) of 41.9%, an inhibition [11] of 95.9% and an MRT inf [12] of 18.1 h. For the same compound, the AUC(0-t) [13] was 36400 ng·h/mL, the inhibition [14] was 94.4% and the inhibition [15] was 100%. The Activity (BaF3 [16]) was “Dose-dependent effect”, the Activity (Mus musculus) was “Non-Toxic” and the inhibition [17] was 98.1%. The inhibition [18] was 99.4%, the half-life [19] was 12.4 h and the inhibition [20] was 96.4%. For the same compound, the inhibition [21] was 95%, the inhibition [22] was 98.1% and the AUC(0-inf) [23] was 52500 ng·h/mL. The inhibition [24] was 98%, the Activity (BaF3 [25]) was over 50% and the inhibition [26] was 98.3%.
With `CC(=O)N1CCN(c2ccc(Nc3ncc4c(n3)N(C)C(=O)N(c3cc(NC(=O)c5cccc(C(F)(F)F)c5)ccc3C)C4)cn2)CC1` the Activity (BaF3 [27]) was “Active”, the Activity (BaF3 [28]) was “Active” and the Activity (BaF3 [29]) was “Active”.
